Compound activity: PubChem BioAssay, several laboratories
Sampled rows, rich in hits. Any-hit rate of the full collection: about 4.5%.
UPR XBP1 act – activators of adaptive arm of unfolded protein response (XBP1). activation, % at 20 µM. CHO-XBP1 luciferase reporter, IRE1-XBP1 UPR activation, luminescence; percent of tunicamycin response, DMSO as zero. 0.33% of 330,000 active;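 active = versus positive control, 20 µM dose yields 30% or more activation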
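incubation = overnight seeding at 37 °C, 6 h compound treatment at 37 °C | assay system = CHO-XBP1 cells stably carrying IRE1-XBP1-driven luciferase reporter | input = 1000 cells per well | detection = luciferase luminescence | dosing = single point, 20 µM final compound, 1% DMSO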
M18AAP inhibitor – blocks P. falciparum M18 aspartyl aminopeptidase; recombinant PfM18AAP, H-Glu-NHMec fluorogenic cleavage; inhibition, % at 7.35 µM; 1.2% of 290,000 active;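 active = inhibition above the campaign mean inhibition over all tested compounds plus 3 SD, cut at about 28% in these data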
CHOP UPR activ – activators of apoptotic arm of unfolded protein response (CHOP) | CHO-CHOP luciferase reporter, UPR activation, luminescence; percent of tunicamycin response over DMSO baseline | activation, % at 10 µM | 0.34% of 330,000 active | AID 449763;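 active = at 10 µM dose, activation of 40% or more, normalized to positive control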
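measured by = luciferase luminescence | assay system = CHO-CHOP cells, stable luciferase reporter of PERK-eIF2a-CHOP signalling | amount = 500 reporter cells seeded per well | timing = 6 h compound exposure at 37 °C after overnight seeding | controls = positive tunicamycin 10 µg/mL, negative DMSO alone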
p97 inhibitor – inhibitors of human p97 ATPase; P55072; recombinant p97 ATPase, Kinase-Glo ATP luminescence, 3 h; inhibition, % at 8 µM; 0.42% of 220,000 active; in the data active = inhibition above about 15%
Target sequence (P55072 whole entry, looked up): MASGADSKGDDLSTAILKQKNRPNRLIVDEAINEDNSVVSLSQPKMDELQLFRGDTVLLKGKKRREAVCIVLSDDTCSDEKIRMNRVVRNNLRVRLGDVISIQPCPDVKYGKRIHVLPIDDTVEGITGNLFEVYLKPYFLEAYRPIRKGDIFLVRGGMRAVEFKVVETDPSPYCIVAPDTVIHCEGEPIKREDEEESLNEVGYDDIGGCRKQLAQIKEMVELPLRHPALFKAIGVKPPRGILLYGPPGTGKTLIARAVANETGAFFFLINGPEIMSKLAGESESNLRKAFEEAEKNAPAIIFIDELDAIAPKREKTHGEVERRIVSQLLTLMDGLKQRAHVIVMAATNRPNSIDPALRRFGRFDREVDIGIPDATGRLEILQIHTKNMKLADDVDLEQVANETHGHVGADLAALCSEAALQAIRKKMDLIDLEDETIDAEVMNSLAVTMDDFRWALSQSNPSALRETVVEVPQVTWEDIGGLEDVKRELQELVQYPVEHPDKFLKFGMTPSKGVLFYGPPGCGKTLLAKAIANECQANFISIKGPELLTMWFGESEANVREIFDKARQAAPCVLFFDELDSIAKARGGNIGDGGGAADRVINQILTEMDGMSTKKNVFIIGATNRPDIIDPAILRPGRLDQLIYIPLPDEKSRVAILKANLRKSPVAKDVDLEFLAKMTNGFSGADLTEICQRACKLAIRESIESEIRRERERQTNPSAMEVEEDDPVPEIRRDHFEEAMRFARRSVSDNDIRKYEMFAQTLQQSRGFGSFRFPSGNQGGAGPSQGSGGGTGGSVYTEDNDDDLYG
CHOP inhibitor – blocks CHOP induction under ER stress | CHO-K1 CHOP-promoter luciferase, tunicamycin-induced, 15-18 h | inhibition, % at 10 µM | 3.8% of 220,000 active | AID 2732;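 active = compounds that reduced the stress-induced luciferase reporter signal by more than about 70% of percent inhibition, limit read from the data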
NS3 helicase inh – HCV NS3 helicase inhibition. AID 1800. 0.56% of 290,000 active. NS3 helicase DNA unwinding, Cy5 molecular beacon fluorescence. inhibition, % at 10.9 µM;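 active = inhibition above the mean of all tested compounds plus 3 SD, set per campaign, cut at about 35% in these data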
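System: HCV NS3 helicase fragment; control set: DMSO and thioflavine S; technique: Cy5 fluorescence at 0 and 60 min, beacon hairpin quenching; reagent: beacon DNA duplex substrate plus ATP; replicates: singlicate; schedule: 1 h reaction at 25 °C, ATP-initiated; medium: MOPS buffer pH 6.5 with MgCl2, DTT, Tween20, BSA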
A number is an active result; . = inactive; / = no result given.

SMILES	UPR XBP1 act	M18AAP inhibitor	CHOP UPR activ	p97 inhibitor	CHOP inhibitor	NS3 helicase inh
CC1=C/C(=C\c2ccc(Br)o2)C(=O)O1	.	.	.	.	.	.
O=C1c2[nH]nc(-c3ccccc3O)c2C(c2ccc(F)cc2)N1Cc1ccco1 (stereo unspecified)	.	.	.	.	81.6	.
COc1ccc(S(=O)(=O)NC2CCCCC2)cc1C	.	.	.	.	82.9	.
COc1ccc(NC(=O)c2c(NC(=O)CNCc3ccco3)sc3c2CCC3)c(OC)c1	.	.	.	.	71	.
CC(C)(C)c1ccc(OCC(=O)NCc2ccco2)c(Br)c1	.	.	.	.	81	.
CC(C)OC(=O)Cn1nc(C(c2ccccc2)c2ccccc2)oc1=O	.	.	.	/	/	.
O=C(NCc1ccccc1)c1nncc(-c2ccccc2)n1	.	/	.	/	/	/
Cc1ccc(S(=O)(=O)ON2C(=O)c3ccccc3C2=O)c(C)c1	/	.	/	.	94	.
CC(C)C(=O)NC(Nc1cc(C(F)(F)F)ccc1Cl)C(Cl)(Cl)Cl (stereo unspecified)	.	.	.	.	72.1	.
Cc1cc(C)cc(C(=O)NCC(=O)OCC(=O)NCc2ccco2)c1	.	31	.	.	.	.
CCCCOc1ccc(/C=N/Nc2cc(N3CCOCC3)nc(C)n2)cc1	.	.	.	/	/	.
Cc1cc(=O)oc2cc(NC(=O)C(CCCN=C(N)N)NC(=O)OCc3ccccc3)ccc12 (stereo unspecified)	.	.	.	/	/	.
Cc1cc(OCC(=O)NC(Cc2c[nH]c3ccc(O)cc23)C(=O)O)c2c(C)c(C)c(=O)oc2c1 (stereo unspecified)	.	.	.	/	/	.
CC(C)c1cc(Br)ccc1OCCCN1C(=O)NC(C)(C)C1=O	.	.	.	.	73.0	.
COc1ccc(/C(C)=N/NC(=O)c2cc(C)[nH]n2)c(OC)c1	.	.	.	/	/	.
CCOC(=O)c1sc(Nc2nc3c(OC)cccc3s2)nc1C	.	.	.	.	72.6	.
COC(=O)c1sc(-c2ccc(Cl)cc2)cc1NC(=O)COCC(=O)O	.	.	.	.	.	.
CCOC(=O)c1c(-c2ccc(OC)cc2)csc1/N=C/C1C(=O)CCCC1=O	.	33.5	.	.	.	.
Cc1ccc(Cn2ncc3c(N4CCN(Cc5ccc(Cl)cc5)CC4)ncnc32)cc1	.	.	.	.	79	.
CCCc1cc(-c2n[nH]c(C)c2-c2ccc(C(=O)OCC)o2)c(O)cc1O	.	.	.	.	70.7	.
COc1ccc(/C=C2/SC(=S)N(CCC(=O)O)C2=O)cc1	.	.	.	.	84.3	.
Cc1nc(SCC(=O)Nc2cccc(C(=O)O)c2)n[nH]1	.	.	.	/	/	.
CC(=O)c1sc(NC(=O)c2ccc(F)cc2)nc1-c1ccccc1	.	.	.	.	75.2	.
O=C(CN1C(=O)NC2(CCOc3ccccc32)C1=O)NCCc1ccccc1 (stereo unspecified)	.	/	.	/	/	/
C/C(=N\NC(=O)CNc1cccc(Cl)c1C)c1cccs1	.	.	.	.	92	.
COC(=O)c1sccc1NC(=S)N1CCC(C)CC1	.	.	.	.	.	.
CCOC(=O)C1(CCOC)CCN(C(=O)Cc2ccc3ccccc3c2)CC1	.	.	.	/	/	.
COc1ccc(NC(=O)CCc2nnc3ccc(N4CCC(C)CC4)nn23)cc1OC	.	.	.	/	/	.
